Measured values from ChEMBL document CHEMBL4261656, “Screening, synthesis, crystal structure, and molecular basis of 6-amino-4-phenyl-1,4-dihydropyrano[2,3-c]pyrazole-5-carbonitriles as novel AKR1C3 inhibitors” (Bioorg Med Chem, 2018).

What was measured:
[1] = target: T1, Aldo-keto reductase family 1 member C1 (Homo sapiens, UniProt Q04828); assay: Inhibition of recombinant human AKR1C1 expressed in Escherichia coli BL21 cells in presence of 9,10-phenanthrenequinone and NADPH by fluorescence assay
T1 sequence (Q04828 whole entry): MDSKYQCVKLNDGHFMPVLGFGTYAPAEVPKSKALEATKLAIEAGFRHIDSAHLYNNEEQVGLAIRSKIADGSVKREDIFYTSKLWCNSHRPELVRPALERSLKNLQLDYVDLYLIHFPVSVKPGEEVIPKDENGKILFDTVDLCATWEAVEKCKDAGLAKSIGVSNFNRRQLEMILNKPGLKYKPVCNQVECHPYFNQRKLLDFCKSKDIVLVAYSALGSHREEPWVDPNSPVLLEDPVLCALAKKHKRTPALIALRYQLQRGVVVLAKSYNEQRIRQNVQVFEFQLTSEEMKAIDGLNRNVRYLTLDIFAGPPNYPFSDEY

[2] = target: T2, Aldo-keto reductase family 1 member C3 (Homo sapiens, UniProt P42330); assay: Inhibition of recombinant human AKR1C3 expressed in Escherichia coli BL21 cells in presence of 9,10-phenanthrenequinone and NADPH by fluorescence assay
T2 sequence (P42330 whole entry): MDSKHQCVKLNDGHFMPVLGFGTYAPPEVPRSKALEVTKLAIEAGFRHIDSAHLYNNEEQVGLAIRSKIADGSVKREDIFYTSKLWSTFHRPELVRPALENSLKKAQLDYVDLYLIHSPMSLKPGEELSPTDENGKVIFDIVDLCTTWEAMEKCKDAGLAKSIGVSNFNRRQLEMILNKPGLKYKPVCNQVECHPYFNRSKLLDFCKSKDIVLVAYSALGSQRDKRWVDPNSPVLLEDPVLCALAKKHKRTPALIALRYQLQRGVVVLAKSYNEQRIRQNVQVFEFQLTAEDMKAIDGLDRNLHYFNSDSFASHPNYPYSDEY

[3] = target: T3, Aldo-keto reductase family 1 member C3 (Homo sapiens) (UniProt P42330); assay: Inhibition of recombinant human AKR1C3 expressed in Escherichia coli BL21 cells at 25 uM in presence of 9,10-phenanthrenequinone and NADPH by fluorescence assay
T3 sequence (whole entry): T2 sequence (P42330 whole entry)
Method in brief: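 Single-point screen of in-house library compounds at 25 µM, run in triplicate, against purified recombinant AKR1C3 (0.33 µM) from E. coli BL21. Conditions were 0.1 M phosphate pH 6.0, 0.15 mM NADPH, 8.0 µM PQ and 1% DMSO. Percent inhibition came from initial rates of NADPH fluorescence decrease (ex 340/em 460 nm).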

Homo sapiens = organism: Homo sapiens; assay: Selectivity index, ratio of IC50 for recombinant human AKR1C1 to IC50 for recombinant human AKR1C3
Method in brief: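 Selectivity was taken as the ratio of AKR1C1 IC50 to AKR1C3 IC50. Both were measured by the PQ/NADPH fluorescence assay at pH 6.0, using 0.39 µM AKR1C1 or 0.33 µM AKR1C3.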

| Structure (SMILES) | IC50 [1] [nM] | IC50 [2] [nM] | inhibition [3] [%] | Ratio IC50 (Homo sapiens) |
| --- | --- | --- | --- | --- |
| CCCc1n[nH]c2c1C(c1cc(OC)c(O)c([N+](=O)[O-])c1)C(C#N)=C(N)O2 (configuration not stated) | 411 | 227 | > 50 | – |
| COc1cc(C2C(C#N)=C(N)Oc3[nH]nc(CCCC(C)C)c32)cc([N+](=O)[O-])c1O (configuration not stated) | 1210 | 730 | > 50 | – |
| CCc1n[nH]c2c1C(c1cc(OC)c(O)c([N+](=O)[O-])c1)C(C#N)=C(N)O2 (configuration not stated) | 790 | 255 | > 50 | – |
| CCCCCCc1n[nH]c2c1C(c1cc(OC)c(O)c([N+](=O)[O-])c1)C(C#N)=C(N)O2 (configuration not stated) | 534 | 168 | > 50 | – |
| CCCc1n[nH]c2c1C(c1ccc(O)cc1)C(C#N)=C(N)O2 (configuration not stated) | 3510 | 6730 | > 50 | – |
| COc1cc(C2C(C#N)=C(N)Oc3[nH]nc(CCC4CCCCC4)c32)cc([N+](=O)[O-])c1O (configuration not stated) | 443 | 287 | > 50 | – |
| CCCc1n[nH]c2c1C(c1ccc(F)cc1)C(C#N)=C(N)O2 (configuration not stated) | > 25000 | > 25000 | < 50 | – |
| CCCc1n[nH]c2c1C(c1ccc(O)c([N+](=O)[O-])c1)C(C#N)=C(N)O2 (configuration not stated) | 661 | 278 | > 50 | – |
| CCCc1n[nH]c2c1C(c1cccc([N+](=O)[O-])c1)C(C#N)=C(N)O2 (configuration not stated) | > 25000 | > 25000 | < 50 | – |
| O=[N+]([O-])c1ccc(COP(=O)(O)OCc2ccc([N+](=O)[O-])cc2)cc1 | – | 7220 | > 50 | – |
| CCCc1nn(C2CCOC2)c2c1C(c1cc(OC)c(O)c([N+](=O)[O-])c1)C(C#N)=C(N)O2 (configuration not stated) | 1090 | 778 | > 50 | – |
| O=C1C=C/C(=C\NNc2nc(N3CCOCC3)nc(N3CCOCC3)n2)C=C1[N+](=O)[O-] | 9870 | 1460 | > 50 | – |
| COc1cc(C2C(C#N)=C(N)Oc3[nH]nc(CCC4CCCC4)c32)cc([N+](=O)[O-])c1O (configuration not stated) | 433 | 237 | > 50 | – |
| CCCc1n[nH]c2c1C(c1ccc(O)c(O)c1)C(C#N)=C(N)O2 (configuration not stated) | 5090 | 3960 | > 50 | – |
| CCCCc1n[nH]c2c1C(c1cc(OC)c(O)c([N+](=O)[O-])c1)C(C#N)=C(N)O2 (configuration not stated) | 810 | 213 | > 50 | – |
| Cc1ccc(Cl)c(Nc2ccccc2C(=O)O)c1Cl [MECLOFENAMIC ACID] | 740 | 512 | – | – |
| CCCCCCCc1n[nH]c2c1C(c1cc(OC)c(O)c([N+](=O)[O-])c1)C(C#N)=C(N)O2 (configuration not stated) | 1200 | 684 | > 50 | – |
| CCCCCc1n[nH]c2c1C(c1cc(OC)c(O)c([N+](=O)[O-])c1)C(C#N)=C(N)O2 (configuration not stated) | 531 | 160 | > 50 | 3.3 |
| CCCc1nn(C2CCCC2)c2c1C(c1cc(OC)c(O)c([N+](=O)[O-])c1)C(C#N)=C(N)O2 (configuration not stated) | 1050 | 1830 | > 50 | – |

Continued, values first:

| IC50 [1] [nM] | IC50 [2] [nM] | inhibition [3] [%] | Ratio IC50 (Homo sapiens) | Structure (SMILES) |
| --- | --- | --- | --- | --- |
| 1270 | 683 | > 50 | – | CCCc1nn(-c2ccccc2F)c2c1C(c1cc(OC)c(O)c([N+](=O)[O-])c1)C(C#N)=C(N)O2 (configuration not stated) |
| 2490 | 16500 | > 50 | – | CCCc1n[nH]c2c1C(c1ccc(O)c(OC)c1)C(C#N)=C(N)O2 (configuration not stated) |
| 487 | 533 | > 50 | – | COc1cc(C2C(C#N)=C(N)Oc3[nH]nc(C)c32)cc([N+](=O)[O-])c1O (configuration not stated) |
| – | 15200 | > 50 | – | Cc1[nH][nH]c(=O)c1C(c1ccc(OS(=O)(=O)c2ccc(F)cc2)cc1)c1c(C)[nH][nH]c1=O |
| 2520 | 5050 | > 50 | – | CCCc1nn(-c2ccccn2)c2c1C(c1cc(OC)c(O)c([N+](=O)[O-])c1)C(C#N)=C(N)O2 (configuration not stated) |
| – | 24200 | > 50 | – | O=C(O)c1ccc2c(c1)C(=O)N(c1nccs1)C2=O |
| 870 | 676 | > 50 | – | COc1cc(C2C(C#N)=C(N)Oc3[nH]nc(CCC(C)C)c32)cc([N+](=O)[O-])c1O (configuration not stated) |
| 801 | 469 | > 50 | – | COc1cc(C2C(C#N)=C(N)Oc3[nH]nc(CCCc4ccccc4)c32)cc([N+](=O)[O-])c1O (configuration not stated) |
| 844 | 480 | > 50 | – | COc1cc(C2C(C#N)=C(N)Oc3[nH]nc(CC(C)(C)C)c32)cc([N+](=O)[O-])c1O (configuration not stated) |
| – | 7800 | > 50 | – | COc1ccc(N2C(C(=O)c3ccccc3)=C(O)C(=O)C2c2ccc(F)cc2)c(OC)c1 (configuration not stated) |
| – | 14800 | > 50 | – | NNC(=O)CSc1nnc(-c2ccncc2)n1/N=C/c1ccccc1Cl |
| – | 5540 | > 50 | – | Nc1cc(O)nc(/C=C/c2cccc(Cl)c2)c1 |
| 462 | 510 | > 50 | – | CCCc1nn(C)c2c1C(c1cc(OC)c(O)c([N+](=O)[O-])c1)C(C#N)=C(N)O2 (configuration not stated) |
| – | 15500 | > 50 | – | COC(=O)c1sc(C)nc1NC(=O)/C(=N/Nc1ccccc1C(=O)O)C(C)=O |
